Experimental data: article PMC9463588 (The Journal of Biological Chemistry, 2022)
Changes are numbered by the printed parent chain. Numbers in names are those of the source. Entries after “also recorded” stand apart in the source; their conditions may differ. Where two headings read alike, the source gives them in different places. Values belong to the molecule of their own block, whether it stands above or below them.

Tests used:
human CYP8B1 [1] = biological target: T1, human CYP8B1 (Homo sapiens, UniProt Q9UNU6); assay: CYP8B1 inhibition assays; assay type: biochemical; conditions: activity remaining vs control without inhibitor, 80 μM inhibitor
T1 sequence (Q9UNU6 26-501 limits assumed): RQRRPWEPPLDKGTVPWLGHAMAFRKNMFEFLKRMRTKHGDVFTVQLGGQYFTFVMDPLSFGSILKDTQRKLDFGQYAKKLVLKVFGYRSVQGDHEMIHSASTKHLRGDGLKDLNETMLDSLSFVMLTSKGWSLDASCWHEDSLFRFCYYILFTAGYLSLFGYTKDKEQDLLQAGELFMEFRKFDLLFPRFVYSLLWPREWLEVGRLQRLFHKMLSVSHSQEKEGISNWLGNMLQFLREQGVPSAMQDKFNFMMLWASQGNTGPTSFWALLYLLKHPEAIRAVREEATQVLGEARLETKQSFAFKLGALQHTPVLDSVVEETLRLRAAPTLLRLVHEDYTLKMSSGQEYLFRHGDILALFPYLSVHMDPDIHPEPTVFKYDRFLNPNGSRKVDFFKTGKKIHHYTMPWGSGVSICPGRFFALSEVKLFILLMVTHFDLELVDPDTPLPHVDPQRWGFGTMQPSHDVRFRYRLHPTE
Procedure, shortened: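 Test compound at 80 μM was added to the kinetic assay: 0.01 μM CYP8B1 and 0.06 μM human P450 reductase in 50 mM potassium phosphate pH 7.4 with 20% glycerol, preincubated 10 min at room temperature. Substrate 7α-hydroxycholest-4-en-3-one was added, 200 μM NADPH started the reaction at 37 °C, and chloroform stopped it. The 12α-hydroxy product was measured by HPLC-UV at 240 nm. Activity is % of an inhibitor-free control; duplicate or triplicate.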

human CYP8B1 [2] = biological target: T1, human CYP8B1; assay: Ligand-binding assay by shift of the heme Soret peak, wild type CYP8B1; conditions: for Kd / KD: azoles, single site binding fit, interval in parentheses; for Shift in Soret peak: spectral binding type, wild type CYP8B1
Procedure, shortened: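 Recombinant human CYP8B1 was expressed in E. coli with groES-groEL co-expression and purified by Ni-NTA and cation-exchange chromatography. Ligand was titrated into 1 μM enzyme in 50 mM potassium phosphate with 20% glycerol, in a 1 cm cuvette; azoles were dissolved in DMSO. The Soret shift (local absorbance maximum minus minimum) was plotted against concentration and fitted to a single-site specific binding equation, in triplicate.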

CYP8B1 W281F = biological target: T2, CYP8B1 W281F (Homo sapiens, UniProt Q9UNU6, W281F); assay: Ligand-binding assay by shift of the heme Soret peak, CYP8B1 W281F mutant
T2 sequence (Q9UNU6 26-501 W281F limits assumed): T1 sequence (Q9UNU6 26-501 limits assumed) with W256F

[3] = cited from earlier work
[4] = substrate: CC(C)CCC[C@@H](C)[C@H]1CC[C@H]2[C@@H]3[C@H](O)CC4=CC(=O)CC[C@]4(C)[C@H]3CC[C@]12C; assay type: biochemical, human; conditions: other: W281F mutant, 95% CI; pH 7.4
[5] = substrate: CC(C)CCC[C@@H](C)[C@H]1CC[C@H]2[C@@H]3[C@H](O)CC4=CC(=O)CC[C@]4(C)[C@H]3CC[C@]12C; assay type: biochemical, human; conditions: other: wild type CYP8B1, 95% CI; pH 7.4

- Turnover at 80 μM (%) (human CYP8B1 [1]): 30%
- Kd (human CYP8B1 [2]): 1300 nM
- Shift in Soret peak (human CYP8B1 [2]): Type II
Molecule: Clc1cccc(C(c2ccc3[nH]cnc3c2)n2ccnc2)c1 (centres unmarked) [Liarozole]

- Turnover at 80 μM (%) (human CYP8B1 [1]): 6.8%
- Kd (human CYP8B1 [2]): 1600 nM
- Shift in Soret peak (human CYP8B1 [2]): Type II
Molecule: Clc1ccccc1C(c1ccccc1)(c1ccccc1)n1ccnc1 [Clotrimazole]

- Kd (CYP8B1 W281F): 34.3 nM
- Shift in Soret peak (human CYP8B1 [2]): type I
Molecule: CC(C)CCC[C@@H](C)[C@H]1CC[C@H]2[C@@H]3[C@H](O)CC4=CC(=O)CC[C@]4(C)[C@H]3CC[C@]12C [7α-hydroxycholest-4-en-3-one]

Molecule: C[C@H](CCC(=O)O)[C@H]1CC[C@H]2[C@@H]3[C@H](O)C[C@@H]4C[C@H](O)CC[C@]4(C)[C@H]3C[C@H](O)[C@]12C [Cholic acid]
- critical micellar concentration [3]: ~50 µM

- Turnover at 80 μM (%) (human CYP8B1 [1]): 16%
- Kd (human CYP8B1 [2]): 1300 nM
- KD (human CYP8B1 [2]): micromolar
- Shift in Soret peak (human CYP8B1 [2]): Type II
Molecule: CC(=O)N1CCN(c2ccc(OCC3COC(Cn4ccnc4)(c4ccc(Cl)cc4Cl)O3)cc2)CC1 (centres unmarked) [Ketoconazole]

- Turnover at 80 μM (%) (human CYP8B1 [1]): 1.4%
- Kd (human CYP8B1 [2]): 210 nM
- KD (human CYP8B1 [2]): submicromolar
- Shift in Soret peak (human CYP8B1 [2]): Type II
Molecule: Clc1ccc(C(Cn2ccnc2)OCc2ccsc2Cl)c(Cl)c1 (centres unmarked) [Tioconazole]

- Turnover at 80 μM (%) (human CYP8B1 [1]): 1.7%
- Kd (human CYP8B1 [2]): 57 nM
- KD (human CYP8B1 [2]): submicromolar
- Shift in Soret peak (human CYP8B1 [2]): Type II
Molecule: Clc1ccc(COC(Cn2ccnc2)c2ccc(Cl)cc2Cl)cc1 (centres unmarked) [Econazole]

- Turnover at 80 μM (%) (human CYP8B1 [1]): 0.75%
- Turnover at 80 μM (%) (human CYP8B1 [1]; listed as miconazole): less than 1%
- Kd (human CYP8B1 [2]): 98 nM
- KD (human CYP8B1 [2]): submicromolar
- Shift in Soret peak (human CYP8B1 [2]): Type II
Molecule: Clc1ccc(COC(Cn2ccnc2)c2ccc(Cl)cc2Cl)c(Cl)c1 (centres unmarked) [Miconazole]

- Turnover at 80 μM (%) (human CYP8B1 [1]): 95%
- Shift in Soret peak (human CYP8B1 [2]): None
Molecule: OC(Cn1cncn1)(Cn1cncn1)c1ccc(F)cc1F [Fluconazole]
- Shift in Soret peak (human CYP8B1 [2]; listed as fluconazole): did not induce a shift; also recorded: no binding

B1: CYP8B1 W281F (Homo sapiens; W281F) (protein)
chain: T1 sequence (Q9UNU6 26-501 limits assumed) with W256F
- Km [4]: 0.54 µM
- kcat [4]: 0.02 s⁻¹
- kcat/Km [4]: 2.2 μM^−^1min^−1

B2: human CYP8B1 (Homo sapiens) (protein)
chain: T1 sequence (Q9UNU6 26-501 limits assumed)
- Km [5]: 0.5 µM
- kcat [5]: 0.123 s⁻¹
- kcat/Km [5]: 14.7 μM^−^1min^−1
